Reference: ChEMBL document CHEMBL1133557, “Synthesis, SARs, and pharmacological characterization of 2-amino-3 or 6-fluorobicyclo[3.1.0]hexane-2,6-dicarboxylic acid derivatives as potent, selective, and orally active group II metabotropic glutamate receptor agonists” (J Med Chem, 2000)

Legend:
[1] = test system: Rattus norvegicus; experiment: Tested for mGluR agonist activity by measuring the PCP induced hyperactivity in rats at 3 mg/kg; format: functional
In short: (§1)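 Rats housed singly and acclimatized 60 min in activity-monitoring apparatus inside a sound-proof box. Oral dosing 180 min before PCP 5 mg/kg i.p.; locomotor counts recorded every 10 min for 120 min, n=6 per group. Total counts expressed as percent inhibition relative to vehicle (100%); ED50 derived; ANOVA plus Dunnett's test.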

[2] = test system: Rattus norvegicus; experiment: Tested for mGluR agonist activity by measuring the PCP induced head-weavings in rats at 300 ug/kg; format: functional
In short: (§2)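 Rats acclimatized individually at least 60 min. Compound given orally 60 min before PCP 7.5 mg/kg i.p. Head-weavings (slow side-to-side head movements) counted every 10 min for 30 min after PCP, n=6 per group. Percent inhibition versus vehicle total (100%); ED50 derived; ANOVA with Dunnett's test.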

[3] = test system: Rattus norvegicus; experiment: Tested for mGluR agonist activity by measuring the PCP induced head-weavings in rats at 1000 ug/kg; format: functional; in short: as §2
[4] = test system: Rattus norvegicus; experiment: (§3) Effective dose to evaluate PCP induced hyper activity in rats after oral administration; format: functional; in short: as §1
[5] = test system: Rattus norvegicus; experiment: Tested for % inhibition of PCP induced head-weavings in rats at 1000 ug/kg; format: functional; in short: as §2
[6] = target: T1, Metabotropic glutamate receptor 3 (Rattus norvegicus, UniProt P31422); experiment: Agonist potency against cloned Metabotropic glutamate receptor 3; format: functional
T1 sequence (P31422 whole entry): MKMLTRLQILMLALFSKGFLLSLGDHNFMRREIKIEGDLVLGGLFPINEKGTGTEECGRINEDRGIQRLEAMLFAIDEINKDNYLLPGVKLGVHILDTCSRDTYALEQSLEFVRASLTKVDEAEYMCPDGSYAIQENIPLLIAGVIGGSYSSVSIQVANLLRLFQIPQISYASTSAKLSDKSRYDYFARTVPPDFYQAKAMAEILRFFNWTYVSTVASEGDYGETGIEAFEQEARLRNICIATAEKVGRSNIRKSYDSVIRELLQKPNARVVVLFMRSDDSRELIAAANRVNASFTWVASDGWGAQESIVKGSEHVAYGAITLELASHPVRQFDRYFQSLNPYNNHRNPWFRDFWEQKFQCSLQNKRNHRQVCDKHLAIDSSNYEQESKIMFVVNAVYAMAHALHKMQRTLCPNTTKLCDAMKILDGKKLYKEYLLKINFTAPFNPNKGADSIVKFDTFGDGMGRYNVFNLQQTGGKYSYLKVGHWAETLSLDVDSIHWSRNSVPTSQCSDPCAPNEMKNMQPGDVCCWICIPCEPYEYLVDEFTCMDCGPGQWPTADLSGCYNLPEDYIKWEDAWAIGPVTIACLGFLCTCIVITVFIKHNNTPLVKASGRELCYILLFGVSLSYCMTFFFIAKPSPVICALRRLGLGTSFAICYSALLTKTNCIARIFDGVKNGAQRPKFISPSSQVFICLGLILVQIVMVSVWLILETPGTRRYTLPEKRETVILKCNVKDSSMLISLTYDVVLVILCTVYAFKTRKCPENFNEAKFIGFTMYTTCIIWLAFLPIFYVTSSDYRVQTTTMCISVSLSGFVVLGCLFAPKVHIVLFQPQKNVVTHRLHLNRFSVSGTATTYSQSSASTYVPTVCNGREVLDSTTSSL

[7] = test system: Rattus norvegicus; experiment: Tested for % inhibition of PCP induced head-weavings in rats at 100 ug/kg; format: functional; in short: as §2
[8] = test system: Rattus norvegicus; experiment: (§4) Tested for % inhibition of PCP induced hyperactivity in rats at 30 mg/kg; format: functional; in short: as §1
[9] = test system: Rattus norvegicus; experiment: Tested for % inhibition of PCP induced head-weavings in rats at 300 ug/kg; format: functional; in short: as §2
[10] = test system: Rattus norvegicus; experiment: (§5) Tested for mGluR agonist activity by measuring the PCP induced hyperactivity in rats at 30 mg/kg; format: functional; in short: as §1
[11] = test system: Rattus norvegicus; experiment: Tested for % inhibition of PCP induced hyperactivity in rats at 3 mg/kg; format: functional; in short: as §1
[12] = test system: Rattus norvegicus; experiment: (§6) Tested for mGluR agonist activity by measuring the PCP induced hyperactivity in rats at 10 mg/kg; format: functional; in short: as §1
[13] = test system: Rattus norvegicus; experiment: Tested for mGluR agonist activity by measuring the PCP induced head-weavings in rats at 100 ug/kg; format: functional; in short: as §2
[14] = target: T1, Metabotropic glutamate receptor 3; experiment: Tested for binding affinity against Metabotropic glutamate receptor 3 in CHO cells using [3H]-7 as radioligand; format: cell-based
[15] = test system: Rattus norvegicus; experiment: (§7) Tested for % inhibition of PCP induced hyperactivity in rats at 10 mg/kg; format: functional; in short: as §1
[16] = target: T1, Metabotropic glutamate receptor 3; experiment: Antagonist activity against Metabotropic glutamate receptor 3 expressed in CHO cells was evaluated in presence of 30 uM glutamic acid; format: functional, cell-based
In short: (§8)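 mGluR2- or mGluR3-expressing CHO cells grown 2 days, then held 4-5 h in medium without glutamine. Cells were preincubated 20 min at 37 °C in PBS with 1 mM IBMX, then exposed for 15 min at 37 °C to 10 µM forskolin plus test agent with 30 µM glutamic acid present. Reaction stopped with ice-cold ethanol; cAMP measured by enzyme immunoassay.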

[17] = test system: Rattus norvegicus; experiment: as §4; format: functional; remark: listed apart in the source
[18] = test system: Rattus norvegicus; experiment: as §6; format: functional; remark: listed apart in the source
[19] = test system: Rattus norvegicus; experiment: Effective dose to evaluate PCP induced head-weaving behavior in rats after oral administration; format: functional
[20] = test system: Rattus norvegicus; experiment: Tested for mGluR agonist activity by measuring the PCP induced hyperactivity in rats at […]; format: functional
[21] = test system: Rattus norvegicus; experiment: as §7; format: functional; remark: listed apart in the source
[22] = test system: Rattus norvegicus; experiment: as §3; format: functional; remark: listed apart in the source
[23] = test system: Rattus norvegicus; experiment: Tested for mGluR agonist activity by measuring the head-weaving behavior in rats at 1000 ug/kg
[24] = test system: Rattus norvegicus; experiment: Tested for mGluR agonist activity by measuring the PCP induced hyperactivity in rats at 100 mg/kg; format: functional
[25] = test system: Rattus norvegicus; experiment: Tested for % inhibition of PCP induced hyperactivity in rats at 100 mg/kg
[26] = test system: Rattus norvegicus; experiment: as §5; format: functional; remark: listed apart in the source
[27] = test system: Rattus norvegicus; experiment: Tested for % inhibition of PCP induced head-weavings in rats at 10000 ug/kg
[28] = target: T2, Metabotropic glutamate receptor 2 (Rattus norvegicus, UniProt P31421); experiment: Antagonist activity against Metabotropic glutamate receptor 2 expressed in CHO cells was evaluated in presence of 30 uM glutamic acid; format: functional, cell-based; conditions: read-out: EC50 (the source's name)
T2 sequence (P31421 whole entry): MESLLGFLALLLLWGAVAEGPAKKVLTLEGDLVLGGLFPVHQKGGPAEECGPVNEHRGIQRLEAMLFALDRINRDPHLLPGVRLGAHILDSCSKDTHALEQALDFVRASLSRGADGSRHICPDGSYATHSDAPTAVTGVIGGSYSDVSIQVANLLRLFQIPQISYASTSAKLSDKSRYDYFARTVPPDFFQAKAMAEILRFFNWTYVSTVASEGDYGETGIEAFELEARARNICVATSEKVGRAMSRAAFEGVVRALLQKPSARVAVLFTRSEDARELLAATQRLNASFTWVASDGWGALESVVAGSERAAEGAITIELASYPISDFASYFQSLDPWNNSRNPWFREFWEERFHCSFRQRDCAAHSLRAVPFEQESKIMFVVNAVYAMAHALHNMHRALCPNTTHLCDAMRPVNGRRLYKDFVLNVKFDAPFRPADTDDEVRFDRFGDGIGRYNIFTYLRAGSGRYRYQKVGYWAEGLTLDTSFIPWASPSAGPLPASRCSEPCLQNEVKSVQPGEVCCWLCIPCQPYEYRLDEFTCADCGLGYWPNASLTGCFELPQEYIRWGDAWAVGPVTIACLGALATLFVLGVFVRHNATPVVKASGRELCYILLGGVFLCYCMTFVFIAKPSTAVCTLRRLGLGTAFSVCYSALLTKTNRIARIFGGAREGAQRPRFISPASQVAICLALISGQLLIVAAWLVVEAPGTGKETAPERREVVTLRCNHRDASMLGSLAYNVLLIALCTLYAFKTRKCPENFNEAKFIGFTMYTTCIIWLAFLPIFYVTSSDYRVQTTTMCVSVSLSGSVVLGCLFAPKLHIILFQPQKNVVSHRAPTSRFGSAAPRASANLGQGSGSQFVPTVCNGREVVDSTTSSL

[29] = target: T2, Metabotropic glutamate receptor 2; experiment: Agonist activity against Metabotropic glutamate receptor 2 expressed in CHO cells was evaluated by measuring forskolin-induced cyclic AMP formation; format: functional, cell-based
[30] = target: T2, Metabotropic glutamate receptor 2; experiment: Antagonist activity against Metabotropic glutamate receptor 2 expressed in CHO cells was evaluated by measuring forskolin-induced cyclic AMP formation; format: functional, cell-based; in short: as §8
[31] = test system: Rattus norvegicus; experiment: Tested for mGluR agonist activity by measuring the PCP induced head weaving behavior in rats at 0.1 ug/kg; format: functional; in short: as §2
[32] = test system: Rattus norvegicus; experiment: Tested for mGluR agonist activity by measuring the PCP induced head weaving behavior in rats at 0.03 ug/kg; format: functional; in short: as §2
[33] = test system: Rattus norvegicus; experiment: Tested for % inhibition of PCP induced hyperactivity in rats at 0.1 mg/kg; format: functional; in short: as §1
[34] = test system: Rattus norvegicus; experiment: Tested for mGluR agonist activity by measuring the PCP induced hyperactivity in rats at 0.3 mg/kg; format: functional; in short: as §1
[35] = test system: Rattus norvegicus; experiment: Tested for % inhibition of PCP induced hyperactivity in rats at 0.3 mg/kg; format: functional; in short: as §1
[36] = test system: Rattus norvegicus; experiment: Tested for mGluR agonist activity by measuring the PCP induced hyperactivity in rats at 0.1 mg/kg; format: functional; in short: as §1
[37] = test system: Rattus norvegicus; experiment: Tested for mGluR agonist activity by measuring the PCP induced head weaving behavior in rats at 0.3 ug/kg; format: functional; in short: as §2
[38] = test system: Rattus norvegicus; experiment: Tested for mGluR agonist activity by measuring the PCP induced hyperactivity in rats at 1 mg/kg; format: functional; in short: as §1
[39] = test system: Rattus norvegicus; experiment: Tested for % inhibition of PCP induced head-weavings in rats at 0.3 ug/kg; format: functional; in short: as §2
[40] = target: T2, Metabotropic glutamate receptor 2; experiment: Tested for binding affinity against Metabotropic glutamate receptor 2 in CHO cells using [3H]-7 as radioligand; format: cell-based
[41] = test system: Rattus norvegicus; experiment: Tested for % inhibition of PCP induced head-weavings in rats at 0.1 ug/kg; format: functional; in short: as §2
[42] = test system: Rattus norvegicus; experiment: Tested for % inhibition of PCP induced head-weavings in rats at 0.03 ug/kg; format: functional; in short: as §2
[43] = test system: Rattus norvegicus; experiment: Tested for % inhibition of PCP induced hyperactivity in rats at 1 mg/kg; format: functional; in short: as §1

What does the source list for `N[C@]1(C(=O)O)[C@H]2[C@@H](C[C@@H]1F)[C@@H]2C(=O)O`?
Total counts [1]: 40600; Total counts [2]: 21; Total counts [3]: 7.5; ED50 [4]: 5.1 mg/kg; inhibition in vivo at 1 mg/kg [5]: 81%; EC50 [6]: 0.0454 µM; inhibition in vivo at 0.1 mg/kg [7]: 35%; inhibition in vivo at 30 mg/kg [8]: 97%; inhibition in vivo at 0.3 mg/kg [9]: 47%; Total counts [10]: 1850; inhibition in vivo at 3 mg/kg [11]: 26%; Total counts [12]: 11300; Total counts [13]: 25.5; Ki [14]: 0.0659 µM; inhibition in vivo at 10 mg/kg [15]: 79%; EC50 [16]: > 100 µM

What does the source list for `N[C@@]1(C(=O)O)CC[C@H]2[C@H](C(=O)O)[C@H]21`?
inhibition in vivo at 30 mg/kg [17]: 32%; Total counts [18]: 40600; ED50 [19]: 3 mg/kg; Total counts [20]: 6.5; inhibition in vivo at 10 mg/kg [21]: 37%; ED50 [22]: > 100 mg/kg; EC50 [6]: 0.0628 µM; Number of head-weavings [23]: 33; Total counts [24]: 36000; inhibition in vivo at 100 mg/kg [25]: 44%; Total counts [26]: 43800; Ki [14]: 0.0535 µM; Inhibition % [27]: 83%

For `N[C@@]1(C(=O)O)CC(O)[C@@H]2[C@H]1[C@@]2(F)C(=O)O` (mixture of isomers), which IC50 [28] is on record?
The IC50 was > 100 µM.

And the EC50 [29]?
Its EC50 is 0.021 µM.

How did the EC50 [29] turn out when `N[C@@]1(C(=O)O)CC(=O)[C@@H]2[C@H]1[C@@]2(F)C(=O)O` (racemic) was run?
Its EC50 is 0.00126 µM.

For `N[C@]1(C(=O)O)[C@H]2[C@@H](CC1(F)F)[C@@H]2C(=O)O` (racemic), which IC50 [28] is on record?
Its IC50 is 36.2 µM.

What about the EC50 [29] of the same compound?
Its EC50 is > 100 µM.

For `N[C@@]1(C(=O)O)CC[C@@H]2[C@H]1[C@@]2(F)C(=O)O` (racemic), which EC50 [29] is on record?
The EC50 was 0.0342 µM.

How did the EC50 [30] turn out when `C[C@]1(C(=O)O)[C@@H]2CC[C@@](N)(C(=O)O)[C@@H]21` (racemic) was run?
Its EC50 is > 100 µM.

What about the EC50 [29] of the same compound?
The EC50 was > 100 µM.

How did the EC50 [29] turn out when `N[C@@]1(C(=O)O)CC[C@@H]2[C@H]1[C@@]2(F)C(=O)O` (stereo in doubt; (+)11) was run?
Its EC50 is 1.12 µM.

With `N[C@@]1(C(=O)O)CC(=O)[C@@H]2[C@H]1[C@@]2(F)C(=O)O` (stereo in doubt; (+)-14) as the compound, how does the IC50 [28] read?
Its IC50 is > 100 µM.

And the Total counts [31]?
Its Total counts is 16.2.

What about the Total counts [1] of the same compound?
Its Total counts is 7760.

And the Total counts [32]?
The Total counts was 27.1.

What about the ED50 [4] of the same compound?
The ED50 was 0.3 mg/kg.

What about the inhibition in vivo at 0.1 mg/kg [33] of the same compound?
Its inhibition in vivo at 0.1 mg/kg is 36%.

What about the Total counts [34] of the same compound?
Its Total counts is 27700.

What about the inhibition in vivo at 0.3 mg/kg [35] of the same compound?
The inhibition in vivo at 0.3 mg/kg was 54%.

And the Total counts [36]?
Its Total counts is 38500.

And the EC50 [29]?
The EC50 was 0.00057 µM.

What about the Total counts [37] of the same compound?
The Total counts was 4.88.

And the EC50 [6]?
The EC50 was 0.00207 µM.

What about the Total counts [38] of the same compound?
Its Total counts is 26100.

And the inhibition in vivo at 3 mg/kg [11]?
The inhibition in vivo at 3 mg/kg was 87%.

What about the inhibition in vivo at 0.0003 mg/kg [39] of the same compound?
Its inhibition in vivo at 0.0003 mg/kg is 86%.

What about the Ki [40] of the same compound?
Its Ki is 0.0033 µM.

What about the Ki [14] of the same compound?
The Ki was 0.00362 µM.

What about the inhibition in vivo at 0.0001 mg/kg [41] of the same compound?
Its inhibition in vivo at 0.0001 mg/kg is 52%.

What about the inhibition in vivo at 3e-05 mg/kg [42] of the same compound?
The inhibition in vivo at 3e-05 mg/kg was 21%.

And the inhibition in vivo at 1 mg/kg [43]?
Its inhibition in vivo at 1 mg/kg is 56%.

What about the EC50 [16] of the same compound?
Its EC50 is > 100 µM.

Which results are given for `N[C@@]1(C(=O)O)CC[C@@H]2[C@H]1[C@@]2(F)C(=O)O` (stereo in doubt; (-)-11)?
IC50 [28]: > 100 µM; EC50 [29]: 0.0166 µM; EC50 [6]: 0.0809 µM; Ki [40]: 0.0225 µM; Ki [14]: 0.0417 µM; EC50 [16]: > 100 µM

For `N[C@@]1(C(=O)O)CC(=O)[C@@H]2[C@H]1[C@@]2(F)C(=O)O` (stereo in doubt; (-)-14), which EC50 [29] is on record?
Its EC50 is 0.0947 µM.
